Data published in article PMC4765323 (Current topics in medicinal chemistry, 2009).
Substitutions are numbered along the chain they refer to.

B1: MT7 (protein, UniProt Q8QGR0 22-86, looked up)
Muscarinic toxin 7: LTCVKSNSIWFPTSEDCPDGQNLCFKRWQYISPRMYDFTRGCAATCPKAEYRDVINCCGTDKCNK

What was measured:
plasma:brain study = assay type: in vivo, Sprauge Dawley rat; conditions: male rats, 10 mg/kg i.p.
[1] = tested on: pilocarpine-induced seizures; test: pilocarpine-induced seizures in vivo; design: species or system mice; conditions: pilocarpine 280 mg/kg
M1 mAChR (M1/CHO cells) = biological target: T1, M1 mAChR (M1/CHO cells) (Rattus norvegicus, UniProt P08482); test: functional cell-based calcium-mobilization assay, M1/CHO cell line; conditions: read-out: M1 IC50
T1 sequence (P08482 1-460): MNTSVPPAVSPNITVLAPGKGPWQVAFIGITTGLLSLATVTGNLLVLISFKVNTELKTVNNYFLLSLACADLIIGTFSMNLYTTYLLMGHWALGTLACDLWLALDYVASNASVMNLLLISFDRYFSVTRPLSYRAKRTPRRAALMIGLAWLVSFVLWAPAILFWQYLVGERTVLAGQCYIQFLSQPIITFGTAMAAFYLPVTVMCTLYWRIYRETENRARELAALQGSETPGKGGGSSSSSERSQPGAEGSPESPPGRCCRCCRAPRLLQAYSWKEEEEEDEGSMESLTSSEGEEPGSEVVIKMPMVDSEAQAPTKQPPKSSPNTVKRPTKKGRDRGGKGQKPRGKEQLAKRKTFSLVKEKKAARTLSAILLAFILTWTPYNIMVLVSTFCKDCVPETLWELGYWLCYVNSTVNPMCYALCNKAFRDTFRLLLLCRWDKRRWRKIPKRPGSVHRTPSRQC
Summary of the method: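 Real-time calcium mobilisation in CHO cells expressing M1, with a Z' averaging 0.7. Primary hits from a single-pass library screen were retested in duplicate and counter-screened on mGluR4/CHO cells. IC50 values came from 10-point concentration-response curves run in triplicate, tested in parallel on M4/CHO cells.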

M2-M5 mAChR = test: functional mAChR selectivity, M2-M5 reported together; assay type: cell-based, rat
M1 mAChR = biological target: T2, M1 mAChR (Homo sapiens, UniProt P11229); test: phosphoinositide; assay type: cell-based; conditions: PI hydrolysis, ACh concentration-response curve
T2 sequence (P11229 1-460): T1 sequence (P08482 1-460) with V5A, S254T, S309P, K320R, G337A, V413I
Summary of the method: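 Phosphoinositide hydrolysis was driven by an ACh concentration-response curve, run with and without several test compound concentrations. Rightward shifts of the ACh curve were fitted by Schild analysis to give a Kd and a slope.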

[2] = tested on: NMDAR currents in hippocampal CA1 pyramidal cells; assay type: cell-based
Y381A mutant M1 mAChR = biological target: T3, Y381A mutant M1 mAChR (Homo sapiens, UniProt P11229, Y381A); test: mutagenesis experiment, Y381A mutant M1; assay type: cell-based; conditions: wherein ACh loses affinity
T3 sequence (P11229 1-460 Y381A): T1 sequence (P08482 1-460) with V5A, S254T, S309P, K320R, G337A, Y381A, V413I

M1 receptor versus M2-M5 = conditions: reported for known antagonists, no reference given; cited from earlier work

Molecule	BrainAUC/PlasmaAUC (plasma:brain study)	seizure count ([1]; compound 10 mg/kg i.p.)	animals that died ([1]; compound 10 mg/kg i.p. after 40 minutes, 2/8 at 24 hours) [%]	IC50 (M1 mAChR (M1/CHO cells)) [nM]	functional selectivity for M1 versus M2-M5 (M2-M5 mAChR; functional) [fold]	IC50 (M2-M5 mAChR; read-out: M2-M5 IC50, functional, one bound for all of M2-M5) [nM]	inhibition of M2-M5 (M2-M5 mAChR; up to 150 μM in some experiments, concentrations solubility limited)	Schild slope (M1 mAChR)	block of CCh-potentiated NMDA-evoked current ([2]; 10 μM CCh, 5 μM compound)	effect of compound alone on NMDA-evoked current ([2]; compound alone, no CCh)	antagonism of M1 mAChR responses in Y381A mutant (Y381A mutant M1 mAChR)	M1 selectivity versus M2-M5 (M1 receptor versus M2-M5)
O=C(CCNS(=O)(=O)c1cccc2nsnc12)N1CCN(c2ccncc2)CC1 [VU0255035]	0.48	statistically significant effect reducing seizure count	25	130	> 75	> 10000	little inhibition	0.90 ± 0.08	completely blocked	no effect	right shifted	
B1												> 1,000 fold
